“Also recorded” adds a separate entry of the source.
Assays:
NAT1 = conditions: cited from earlier work
2′-Deoxyguanosine (dG) = experiment: Trapping reactive N-oxidized electrophiles of PhIP with dG; conditions: 42 nmol, dG 1 mg/mL, pH 8.0, 37 °C, 1 h; total ion counts at MS3 (Fig. 3)
SULT1A1 = conditions: cited from earlier work
albumin in human plasma = albumin in human plasma (Homo sapiens, UniProt P02768); conditions: for level of LQQC*[SOPhIP]PF formed, comparison between the three metabolites: albumin in human plasma or commercial human albumin, p=0.231, one-way ANOVA; for LQQC*[SO2PhIP]PFEDHVK levels, N-acetoxy-PhIP versus HONH-PhIP: human plasma, p>0.05, t-test
Chain of albumin in human plasma (P02768 25-609): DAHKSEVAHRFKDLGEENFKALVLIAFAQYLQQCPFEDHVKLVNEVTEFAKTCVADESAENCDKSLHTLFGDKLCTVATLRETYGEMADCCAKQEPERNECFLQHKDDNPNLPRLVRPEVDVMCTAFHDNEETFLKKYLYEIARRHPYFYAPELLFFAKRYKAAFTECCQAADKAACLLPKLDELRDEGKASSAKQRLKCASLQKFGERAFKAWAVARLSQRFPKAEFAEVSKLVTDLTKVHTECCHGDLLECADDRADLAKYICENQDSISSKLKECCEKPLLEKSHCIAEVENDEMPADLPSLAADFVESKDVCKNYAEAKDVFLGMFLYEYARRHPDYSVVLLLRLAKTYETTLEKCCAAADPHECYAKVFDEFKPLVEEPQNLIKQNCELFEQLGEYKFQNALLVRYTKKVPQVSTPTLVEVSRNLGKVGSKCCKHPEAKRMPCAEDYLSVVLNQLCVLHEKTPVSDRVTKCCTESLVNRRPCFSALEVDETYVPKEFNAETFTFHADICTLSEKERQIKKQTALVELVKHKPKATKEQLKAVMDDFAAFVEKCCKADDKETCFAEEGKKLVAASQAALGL

NAT2 = conditions: cited from earlier work
albumin = conditions: humans; cited from earlier work
[1] = target: albumin in human hepatocytes culture (Homo sapiens, UniProt P02768); experiment: Albumin PhIP adducts and Cys34SO3H in human hepatocytes; type: cell-based
Chain of albumin in human hepatocytes culture (P02768 25-609): as above
Method in brief: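 Primary human hepatocytes (two-step collagenase perfusion) seeded at 3×10^6 viable cells/19.5-cm2 dish in Williams' medium with βME-pre-reduced human albumin (1 g/L) replacing FCS; exposed 24 h to PhIP or 1:1 PhIP:[2H5]-PhIP (50 µM). Medium albumin ethyl acetate-extracted, ethanol-precipitated, kit-isolated, desalted; trypsin/chymotrypsin digested (37 °C, 20 h); C18 SPE; mass-tag data-dependent, then targeted UPLC-ESI/MS2.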

Hb = conditions: humans, radiolabelled 14C-PhIP; cited from earlier work
[2] = N-sulfooxy-PhIP modified albumin, unpublished observations

In the case of `Cn1c(NO)nc2ncc(-c3ccccc3)cc21` [HONH-PhIP, 2-hydroxyamino-1-methyl-6-phenylimidazo[4,5-b]pyridine], the “bioactivation by NAT1” value (NAT1) is given as “poorly bioactivated”, the “relative amount of dG-C8-PhIP formation” value (2′-Deoxyguanosine (dG)) is given as “lastly” and the “bioactivation by SULT1A1” value (SULT1A1) is given as “highly effective”. For the same compound, the “level of LQQC*[SOPhIP]PF formed, comparison between the three metabolites” value (from here on “level of LQQC*[SOPhIP]PF formed”) (albumin in human plasma) was “no statistically significant difference”, the “LQQC*[SO2PhIP]PFEDHVK levels, N-acetoxy-PhIP versus HONH-PhIP” value (albumin in human plasma) was “no significant difference” and the “bioactivation by NAT2” value (NAT2) was “poorly bioactivated”.

For `CC(=O)ONc1nc2ncc(-c3ccccc3)cc2n1C` [N-acetoxy-PhIP, N-(acetyloxy)-2-amino-1-methyl-6-phenylimidazo[4,5-b]pyridine, reference compound], the “relative amount of dG-C8-PhIP formation” value (2′-Deoxyguanosine (dG)) was “greatest amount”, the “level of LQQC*[SOPhIP]PF formed” value (albumin in human plasma) was “no statistically significant difference” and the “LQQC*[SO2PhIP]PFEDHVK levels, N-acetoxy-PhIP versus HONH-PhIP” value (albumin in human plasma) was “no significant difference”.

In the case of `Cn1c(NOS(=O)(=O)O)nc2ncc(-c3ccccc3)cc21` [N-sulfooxy-PhIP, N-sulfooxy-2-amino-1-methyl-6-phenylimidazo[4,5-b]pyridine], the “relative amount of dG-C8-PhIP formation” value (2′-Deoxyguanosine (dG)) was “lower level”, the “level of W[PhIP] adduct relative to signal of C[SO2PhIP]” value (albumin in human plasma; 3-enzyme digest, ion counts (Fig. 7)) was “about half” and the “ion counts of H[PhIP], fold lower than counts of W[PhIP]” value (albumin in human plasma; [2]) was 5 folder. The “ion counts of H[PhIP], fold lower than ion counts of C[SO2PhIP]” value (albumin in human plasma; [2]) was 10 fold, the “level of LQQC*[SOPhIP]PF formed” value (albumin in human plasma) was “no statistically significant difference” and the “level of Trp[PhIP] relative to N-acetoxy-PhIP or HONH-PhIP treated human plasma” value (albumin in human plasma; pronase E/leucine aminopeptidase/prolidase digest, ion counts (Fig. 7B)) was 3 x.

For `Cn1c(N)nc2ncc(-c3ccccc3)cc21` [PhIP, 2-amino-1-methyl-6-phenylimidazo[4,5-b]pyridine], the “binding of PhIP to albumin” value (albumin) is given as “up to several percent of the ingested dose”, the “PhIP and 5-HO-PhIP in the proteolytic digests of albumin” value ([1]; PhIP 50 µM, 24 h (Figs. 8A, 8B)) is given as “detected” and the “Y*[desaminoPhIP]TK (Tyr411) and LQQC*[desaminoPhIP]PF (Cys34) adducts” value ([1]; PhIP 50 µM, tryptic/chymotryptic digest (Fig. 9)) is given as “both adducts were identified”. For the same compound, the “albumin-PhIP peptide adducts at Cys34 or Trp214” value ([1]; PhIP or PhIP:[2H5]-PhIP 50 µM, 24 h, data-dependent and targeted MS2) was “failed to detect; also recorded: below the limit of detection”, the “LQQC*[SO2PhIP]PFEDHVK after m-CPBA oxidation of albumin” value ([1]; albumin isolated from hepatocytes, targeted MS2) was “failed to detect; also recorded: not detected” and the “PhIP binding to Hb” value (Hb) was “very low”.

— paper PMC4437839 (Chemical research in toxicology, 2015)
